Source: ChEMBL document CHEMBL1132146, “Chemical stability and fate of the cytostatic drug ifosfamide and its N-dechloroethylated metabolites in acidic aqueous solutions” (J Med Chem, 1999)

Key:
[1] = pKa. (dissociation constant) of the compound; assay type: physicochemical
Summary of the method: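 ³¹P NMR titration at 25 °C in aqueous 0.1 M NaCl to keep ionic strength constant. pH adjusted with NaOH or HCl and measured before and after each spectrum. pKa calculated from the pH dependence of the chemical shift.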

L1210 = assay: In vitro antitumor activity against murine leukemic L1210 cells; No activity; assay type: functional, cell-based; conditions: Mus musculus
[2] = acute toxicity against rat after iv administration; assay type: organism-based; conditions: in vivo
Summary of the method: (§1)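 Single iv or ip injection; two female SD rats or male CD2F1 mice per dose group. Lethality and clinical signs of toxicity observed for 28 days to give an approximate LD50. Animals kept specific-pathogen-free with pellet diet and acidified water (pH 3) ad libitum.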

P388 [3] = assay: In vivo antitumor activity against murine P388 leukemia; No activity; assay type: functional, organism-based; conditions: Mus musculus
[4] = acute toxicity against mouse after ip administration; assay type: organism-based; conditions: in vivo; summary of the method: as §1
P388 [5] = assay: In vivo antitumor activity against murine P388 leukemia; Effective; assay type: functional, organism-based; conditions: Mus musculus

Row | Structure (SMILES) | pKa [1] | Activity (L1210) | LD50 [2] [mg/kg] | Activity (P388 [3]) | LD50 [4] [mg/kg] | Activity (P388 [5])
1 | O=P1(O)NCCCO1 | 4.1 |  |  |  |  | 
2 | NP1(=O)NCCCO1 (centres undefined) |  | No activity |  |  |  | 
3 | NP(=O)(O)OCCCNCCCl | 2.3 |  |  |  |  | 
4 | O=P(O)(O)OCCCNCCCl |  | No activity | 800 | No activity |  | 
5 | O=P(O)(O)OCCCN1CC1 |  | No activity |  | No activity | 180 | 
6 | O=P1(NCCCl)OCCCN1CCCl (centres undefined) [IFOSFAMIDE] |  |  | 300 |  | 700 | Effective
7 | O=P(O)(OCCCNCCCl)OP(=O)(O)OCCCNCCCl |  | No activity |  | No activity | > 1000 | 
8 | NP1(=O)OCCCN1CCCl (centres undefined) |  |  | > 1000 |  |  | 
9 | O=P1(NCCCl)NCCCO1 (centres undefined) |  | No activity | 800 | No activity |  | 
